The text below walks through data of ChEMBL document CHEMBL4431330, “3-Arylpropionylhydroxamic acid derivatives as Helicobacter pylori urease inhibitors: Synthesis, molecular docking and biological evaluation” (Bioorg Med Chem, 2016).

Active and inactive are the calls of the source. The calls are words filed in the database; no cut-off is given here.

Series [1] has as its target T1, Urease subunit alpha/Urease subunit beta (Helicobacter pylori (strain ATCC 700392 / 26695) (Campylobacterpylori), UniProt P69996). Description: Inhibition of Helicobacter pylori urease using urea as substrate assessed as ammonia production after 50 mins by indophenol method. The format is protein-complex assay. In a few lines:
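Urease prepared from H. pylori grown 24 h at 37 °C in Brucella broth with 10% heat-inactivated horse serum under microaerobic conditions. Cells washed in PBS pH 7.4, sonicated with protease inhibitors, desalted on Sephadex G-25, stored in glycerol at 4 °C. Enzyme (10 U) pre-incubated with compound 50 min at 37 °C. Ammonia read by absorbance (indophenol method).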

In series [2] the target is T1, Urease subunit alpha/Urease subunit beta. Description: Substrate inhibition of Helicobacter pylori urease in presence of >4 mM urea by indophenol method. Type of series: protein-complex assay. In a few lines:
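No inhibitor. H. pylori urease velocity (indophenol ammonia read-out) was measured against a range of urea concentrations. Km and the substrate-inhibition constant Ksi were obtained by nonlinear least-squares fitting of V = Vmax[S]/(Km + [S] + [S]²/Ksi).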

The target is the same in series [3]. Description: Inhibition of Helicobacter pylori urease using urea as substrate assessed as inhibition constant for enzyme-urea-inhibitor complex by non-linear fitting analysis. Type of series: protein-complex assay. In a few lines: (§1)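 Urease came from H. pylori grown 24 h at 37 °C in Brucella broth with 10% heat-inactivated horse serum under microaerobic conditions. Washed cells were sonicated with protease inhibitors, desalted on Sephadex G-25, and stored in glycerol. Ammonia production rate (indophenol) was measured across urea gradients below 4 mM at each inhibitor level. V–[S] curves were fitted nonlinearly. Fitted constants b and c were plotted linearly against [I], and Ki and Ki′ were taken from the X-axis intercepts.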

The nature of series [4]: Protein binding in human plasma after 20 mins by ultra-filtration method. To be noted: read-out: PPB (converted). Type of series: ADME, cell-free. The essentials:
(§2)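 Ultrafiltration, in triplicate. Compound was incubated with human plasma or freshly collected rabbit plasma for 20 min at 37 °C. Samples were then centrifuged through filter devices at 5000 r/min for 15 min at 37 °C. Initial plasma and ultrafiltrate were diluted 8-fold and read by UV-vis. Nonspecific membrane binding was corrected using PBS spiked at the same concentration. % bound = (1 − Cf/(C0(1−NBS)))×100.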

Series [5] has as its target T2, Urease subunit alpha/Urease subunit beta (Helicobacter pylori (strain ATCC 700392 / 26695) (Campylobacterpylori)) (UniProt P69996+P14916). Description: Potency index, ratio of acetohydroxamic acid IC50 to compound IC50 for Helicobacter pylori urease. The format is protein-complex assay. The essentials:
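Ratio of the acetohydroxamic acid IC50 to the compound IC50. […] Ammonia formed from urea was then read by the Weatherburn indophenol method.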

Series [6] deals with T2, Urease subunit alpha/Urease subunit beta (Helicobacter pylori (strain ATCC 700392 / 26695) (Campylobacterpylori)). Nature of the series: Mixed inhibition of Helicobacter pylori urease assessed as dissociation of enzyme-urea-inhibitor complex by non-linear fitting analysis.
Series [7] in a line: Protein binding in rabbit plasma after 20 mins by ultra-filtration method. Type of series: ADME, cell-free, Oryctolagus cuniculus. To be noted: read-out: PPB (converted). The essentials: as §2
For series [8], the target named is T1, Urease subunit alpha/Urease subunit beta. Description: Inhibition of Helicobacter pylori urease using urea as substrate assessed as inhibition constant for enzyme-inhibitor complex by non-linear fitting analysis. The format is protein-complex assay. In a few lines:
as §1

T2 sequence (P14916 whole entry, looked up): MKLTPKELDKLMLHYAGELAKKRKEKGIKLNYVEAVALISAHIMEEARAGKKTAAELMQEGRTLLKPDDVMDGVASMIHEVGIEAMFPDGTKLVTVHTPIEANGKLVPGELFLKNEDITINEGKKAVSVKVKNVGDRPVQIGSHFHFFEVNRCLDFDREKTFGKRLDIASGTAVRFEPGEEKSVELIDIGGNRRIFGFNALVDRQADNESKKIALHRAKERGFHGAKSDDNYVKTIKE
T2 sequence (P69996 whole entry, looked up): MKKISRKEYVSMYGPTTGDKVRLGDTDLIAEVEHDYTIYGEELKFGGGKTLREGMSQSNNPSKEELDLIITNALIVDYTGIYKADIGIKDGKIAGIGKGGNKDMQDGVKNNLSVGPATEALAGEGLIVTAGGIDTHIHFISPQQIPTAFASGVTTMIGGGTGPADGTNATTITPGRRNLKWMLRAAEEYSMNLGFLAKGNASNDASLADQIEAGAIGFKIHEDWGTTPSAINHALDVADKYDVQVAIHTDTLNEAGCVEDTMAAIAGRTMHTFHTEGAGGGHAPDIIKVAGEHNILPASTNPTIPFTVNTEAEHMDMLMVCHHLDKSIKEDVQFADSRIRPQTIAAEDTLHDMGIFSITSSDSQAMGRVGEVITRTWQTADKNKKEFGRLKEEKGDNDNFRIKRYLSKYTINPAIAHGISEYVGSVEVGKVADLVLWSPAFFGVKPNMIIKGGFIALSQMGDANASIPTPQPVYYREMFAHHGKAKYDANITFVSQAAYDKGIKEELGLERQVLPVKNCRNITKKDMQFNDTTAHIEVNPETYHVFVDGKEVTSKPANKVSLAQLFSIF
T1 sequence (P69996 whole entry): as the sequence (P69996 whole entry, looked up) above
T1 sequence (P14916 whole entry, further chain): as the sequence (P14916 whole entry, looked up) above

On to `CN(O)C(=O)CC(O)c1ccc(Cl)c(Cl)c1` (stereo not drawn), for which the IC50 in series [1] was 90.4 µM. `CN(O)C(=O)CC(O)c1ccc(Cl)cc1` (stereo not drawn): the IC50 in series [1] amounted to 87.4 µM. Same read-out and setting: the figure for `COc1ccc(C(O)CC(=O)N(C)O)cc1OC` (stereo not drawn) is 405 µM; for `CN(O)C(=O)CC(O)c1c(Cl)cccc1Cl` (stereo not drawn) it is 77.9 µM; for `COc1cc(C(O)CC(=O)N(C)O)ccc1OCc1ccccc1` (stereo not drawn) it is 258 µM. Still for that read-out and setting: with `CN(O)C(=O)CC(O)c1ccc(Br)cc1` (stereo not drawn) the figure was 97.6 µM. Regarding `COc1ccc(C(O)CC(=O)N(C)O)cc1` (stereo not drawn), the IC50 in series [1] is 328 µM.

In the case of `CN(O)C(=O)CC(O)c1cc(Cl)ccc1OCc1ccccc1` (stereo not drawn), the IC50 in series [1] was 26.2 µM. In the case of `NC(N)=O` [UREA], in series [2], the Ki was 6470 µM. As for `COc1cccc(C(O)CC(=O)N(C)O)c1` (stereo not drawn), the IC50 in series [1] came to 89.2 µM. On the same count and under the same terms, with `CN(O)C(=O)CC(O)c1cccc(Cl)c1` (stereo not drawn) the figure was 48 µM; with `CN(O)C(=O)CC(O)c1ccc(Cl)cc1Cl` (stereo not drawn), 367 µM. Still for that read-out and setting: with `CN(O)C(=O)CC(O)c1cccc(Br)c1` (stereo not drawn) the figure was 78.2 µM. Same read-out and setting: with `COc1ccccc1C(O)CC(=O)N(C)O` (stereo not drawn) the figure was 84 µM. For `CN(O)C(=O)CC(O)c1cc(Cl)ccc1O` (stereo not drawn), the IC50 in series [1] was found to be 30.5 µM.

Take `O=C(CC(O)c1cc(Cl)ccc1O)NO` (stereo not drawn): the Ki in series [3] was 1.21 µM; in series [8], 4.79 µM. The fraction unbound at 20 min was 0.472 in series [4] and 0.548 in series [7]. Also, in series [1], the IC50 was 1.1 µM. Moreover, in series [5], the Ratio IC50 was greater than 20. For the same compound, in series [6], the inhibition result is “Active”.

For the compound `CN(O)C(=O)CC(O)c1ccccc1Cl` (stereo not drawn), the IC50 in series [1] is 56.6 µM. Same read-out and setting: the figure for `CN(O)C(=O)CC(O)c1cccc(Cl)c1Cl` (stereo not drawn) is 95.8 µM.

With `O=C(CC(O)c1cc(Cl)ccc1OCc1ccccc1)NO` (stereo not drawn), the values for the Ki in series [3] and in series [8] were 0.373 µM and 0.404 µM, respectively. The fraction unbound at 20 min is 0.626 in series [4] and 0.562 in series [7]. Besides, in series [1], the IC50 is 0.15 µM. Besides, the Ratio IC50 in series [5] was greater than 20. In series [6], the inhibition result was “Active”. For the compound `CN(O)C(=O)CC(O)c1ccc(N(C)C)cc1` (stereo not drawn), in series [1], the IC50 came out at 287 µM. Take `CC(=O)NO` [ACETOHYDROXAMIC ACID]: the concentration for half-maximal inhibition (IC50) in series [1] amounted to 23.8 µM. Same read-out and setting: with `CN(O)C(=O)CC(O)c1ccc(OCc2ccccc2)c(OCc2ccccc2)c1` (stereo not drawn) the figure was 376 µM; with `CN(O)C(=O)CC(O)c1ccc(OCc2ccccc2)cc1` (stereo not drawn), 198 µM; with `CN(O)C(=O)CC(O)c1cccc(F)c1` (stereo not drawn), 71.2 µM. Consider `CN(O)C(=O)CC(O)c1ccc(F)cc1` (stereo not drawn), for which the 50% inhibitory concentration (IC50) in series [1] stood at 77.2 µM.

For `O=C(CC(O)c1ccc(Cl)cc1Cl)NO` (stereo not drawn), the IC50 in series [1] was found to be 13.4 µM.
